Reference: ChEMBL document CHEMBL3596186, “Synthesis and biological evaluation of diarylthiazole derivatives as antimitotic and antivascular agents with potent antitumor activity” (Bioorg Med Chem, 2015)
pIC50: −log10 of the molar value. Active and inactive are the calls of the source. The rule behind the calls is not given here.

Legend:
HCT-116 [1] = experiment: Induction of apoptosis in human HCT116 cells assessed as necrotic cells at 0.5 uM after 48 hrs by annexin V/propidium iodide staining-based flow cytometry (reference value: 3.49%); type: functional
HCT-116 [2] = experiment: Antitumor activity against human HCT116 cells xenografted in Balb/c athymic nude mouse assessed as tumor growth inhibition at 20 mg/kg, ip administered daily after 42 days; type: functional; settings: HCT-116, ip, 1008 h, read-out: TGI
In short: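 Female Balb/C athymic nude mice, 5-6 weeks old, implanted s.c. in the right flank with HCT116 cells in 100 µL HBSS. Tumor volume (π/6 × L × W²) and body weight measured every 2 days. Inhibition = (1 − treated/control tumor weight) × 100%.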

HCT-116 [3] = experiment: Induction of apoptosis in human HCT116 cells assessed as early apoptotic cells at 1 uM after 48 hrs by annexin V/propidium iodide staining-based flow cytometry (reference value: 2.83%); type: functional
In short: (§1)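 HCT116 cells treated with compound or DMSO for 24 or 48 h, trypsinized, washed twice in PBS and dual-stained with annexin-V and PI. Analysed by flow cytometry: early apoptotic cells scored as annexin-V+/PI−, late apoptotic cells as annexin-V+/PI+.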

HCT-116 [4] = experiment: Induction of apoptosis in human HCT116 cells assessed as late apoptotic cells at 0.2 uM after 48 hrs by annexin V/propidium iodide staining-based flow cytometry (reference value: 1.71%); type: functional; in short: as §1
HCT-116 [5] = experiment: Induction of apoptosis in human HCT116 cells assessed as viable cells at 1 uM after 24 hrs by annexin V/propidium iodide staining-based flow cytometry (reference value: 92%); type: functional; settings: HCT-116, 24 h, read-out: Activity
SK-OV-3 = experiment: Antitumor activity against human SKOV3 cells xenografted in Balb/c athymic nude mouse assessed as tumor growth inhibition at 20 mg/kg, ip administered daily after 42 days; type: functional; settings: SK-OV-3, ip, 1008 h, read-out: TGI
In short: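 Female Balb/C athymic nude mice, 5-6 weeks old, bearing s.c. right-flank SK-OV-3 xenografts implanted in HBSS. At about 100 mm3, groups of 6 given vehicle, 5-FU 10 mg/kg or compound 20 mg/kg i.p. daily. Tumors measured every 2 days (π/6 × L × W²); inhibition = (1 − treated/control tumor weight) × 100%.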

HCT-116 [6] = experiment: Cell cycle arrest in human HCT116 cells assessed as accumulation at G1 phase at 0.2 uM after 24 hrs by flow cytometry (reference value: 53.98%); type: functional
HCT-116 [7] = experiment: Induction of apoptosis in human HCT116 cells assessed as late apoptotic cells at 0.2 uM after 24 hrs by annexin V/propidium iodide staining-based flow cytometry (reference value: 1.71%); type: functional; in short: as §1
HepG2 [8] = experiment: Antimitotic activity in human HepG2 cells assessed as inhibition of microtubule formation at 0.2 uM after 24 hrs by DAPI staining-based immmunofluorescence assay; type: functional, cell-based
In short: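 HepG2 cells seeded in 6-well plates and treated with compound. Fixed in 4% paraformaldehyde, permeabilized with 0.5% Triton X-100 in PBS, blocked 30 min in 5% goat serum at room temperature. Stained with monoclonal anti-α-tubulin 1 h at room temperature, then fluorescent secondary antibody, nuclei labelled with DAPI. Viewed by fluorescence microscopy.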

HepG2 [9] = experiment: Cell cycle arrest in human HepG2 cells assessed as accumulation at S phase at 0.2 uM after 24 hrs by flow cytometry (reference value: 23.97%); type: functional
[10] = Antiproliferative activity against human A2780S cells after 48 hrs by MTT assay; type: functional, cell-based; settings: A2780, 48 h
In short: (§2)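 HCT116, HepG2, SMMC-7721, SK-OV-3 and A2780s grown in DMEM; A549 and MCF-7 in RPMI-1640; all with 10% FBS and penicillin/streptomycin at 37 °C, 5% CO2. Log-phase cells at 40,000-50,000 cells/mL treated with graded concentrations for 48 h. MTT 3 h, DMSO solubilization, A570. IC50 from percent growth versus untreated control; mean ± SEM of ≥3 independent dose-response experiments.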

HepG2 [11] = experiment: Induction of apoptosis in human HepG2 cells assessed as viable cells at 0.5 uM after 24 hrs by annexin V/propidium iodide staining-based flow cytometry (reference value: 89.8%); type: functional; settings: HepG2, 24 h, read-out: Activity
HCT-116 [12] = experiment: Cell cycle arrest in human HCT116 cells assessed as accumulation at S phase at 1 uM after 24 hrs by flow cytometry (reference value: 25.66%); type: functional
HepG2 [13] = experiment: Cell cycle arrest in human HepG2 cells assessed as accumulation at G1 phase at 0.2 uM after 24 hrs by flow cytometry (reference value: 62.74%); type: functional
Mus musculus = experiment: Toxicity in Balb/c athymic nude mouse xenografted with human SKOV3 cells assessed as loss in body weight at 20 to 50 mg/kg, ip administered daily; type: organism-based, SK-OV-3; settings: in vivo
In short: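 Female Balb/C athymic nude mice, 5-6 weeks old, carrying s.c. right-flank SK-OV-3 xenografts started from cells in HBSS. At about 100 mm3, groups of 6 received vehicle, 5-FU 10 mg/kg, or test agent i.p. daily. Body weight was measured every two days.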

HepG2 [14] = experiment: Induction of apoptosis in human HepG2 cells assessed as late apoptotic cells at 0.2 uM after 24 hrs by annexin V/propidium iodide staining-based flow cytometry (reference value: 3.74%); type: functional
HCT-116 [15] = experiment: Induction of apoptosis in human HCT116 cells assessed as necrotic cells at 0.2 uM after 24 hrs by annexin V/propidium iodide staining-based flow cytometry (reference value: 3.49%); type: functional
HepG2 [16] = experiment: Antiproliferative activity against human HepG2 cells after 48 hrs by MTT assay; type: functional, cell-based; settings: HepG2, 48 h; in short: as §2
NCI-H1975 = experiment: Antiproliferative activity against human gefitinib-resistant NCI-H1975 cells after 48 hrs by MTT assay; type: functional, cell-based; settings: NCI-H1975, 48 h
A549 = experiment: Resistance ratio, ratio of IC50 for human taxol-resistant A549 cells to IC50 for human A549 cells; type: functional
In short: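 MTT assay: log-phase cells at 40,000-50,000 cells/mL in RPMI-1640 with 10% FBS, exposed to graded concentrations for 48 h, then MTT 3 h, DMSO solubilization, absorbance at 570 nm. IC50 from growth versus untreated control, at least three independent experiments. Ratio = resistant-line IC50 / parental-line IC50.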

HepG2 [17] = experiment: Induction of apoptosis in human HepG2 cells assessed as early apoptotic cells at 1 uM after 48 hrs by annexin V/propidium iodide staining-based flow cytometry (reference value: 0.87%); type: functional
HCT-116 [18] = experiment: Induction of apoptosis in human HCT116 cells assessed as early apoptotic cells at 0.2 uM after 48 hrs by annexin V/propidium iodide staining-based flow cytometry (reference value: 2.83%); type: functional; in short: as §1
HepG2 [19] = experiment: Induction of apoptosis in human HepG2 cells assessed as necrotic cells at 0.5 uM after 48 hrs by annexin V/propidium iodide staining-based flow cytometry (reference value: 1.59%); type: functional
HepG2 [20] = experiment: Induction of apoptosis in human HepG2 cells assessed as early apoptotic cells at 0.5 uM after 48 hrs by annexin V/propidium iodide staining-based flow cytometry (reference value: 0.87%); type: functional

## CCOc1ccc(-c2nc(N)sc2-c2cc(OC)c(OC)c(OC)c2)cc1
HCT-116 [1]
  Activity: 4.36%
HCT-116 [2]
  inhibition in vivo at 20 mg/kg: 49.5%
HCT-116 [3]
  Activity: 43.1%
HCT-116 [4]
  Activity: 23.4%
HCT-116 [5]
  viability at 1 µM: 62.1%
SK-OV-3
  inhibition in vivo at 20 mg/kg: 49.6%
HCT-116 [6]
  Activity: 29.2%
HCT-116 [7]
  Activity: 8.08%
HepG2 [8]
  Activity: Active
HepG2 [9]
  Activity: 29.88%
[10]
  pIC50: 7.80
HepG2 [11]
  viability at 0.5 µM: 80.7%
HCT-116 [12]
  Activity: 7.71%
HepG2 [13]
  Activity: 50.57%
Mus musculus
  Activity: Toxic
HepG2 [14]
  Activity: 6.51%
HCT-116 [15]
  Activity: 3.69%
HepG2 [16]
  pIC50: 7.58
NCI-H1975
  pIC50: 6.66
A549
  Ratio IC50: 0.51
HepG2 [17]
  Activity: 74%
HCT-116 [18]
  Activity: 40.2%
HepG2 [19]
  Activity: 0.7%
HepG2 [20]
  Activity: 65.3%
